# Bioassay records from PubChem BioAssay.
# The list is not random: actives were taken first. Their share in the collection is about 3%.
# TRPC4 agonist = activators of mouse TRPC4 channel; Q9QUQ5; HEK293 TRPC4beta/mu-opioid, Fluo4 calcium fluorescence; hits give high values; B-score at 10 µM; hit rate 0.49% among 310,000; AID 2237;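 active = B-score above 5 SD of library B-scores, and initial fluorescence ratio not above library mean plus 5 SD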;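 note: positive B-score marks a calcium rise read as TRPC4 activation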
# Target sequence (Q9QUQ5 whole entry, looked up): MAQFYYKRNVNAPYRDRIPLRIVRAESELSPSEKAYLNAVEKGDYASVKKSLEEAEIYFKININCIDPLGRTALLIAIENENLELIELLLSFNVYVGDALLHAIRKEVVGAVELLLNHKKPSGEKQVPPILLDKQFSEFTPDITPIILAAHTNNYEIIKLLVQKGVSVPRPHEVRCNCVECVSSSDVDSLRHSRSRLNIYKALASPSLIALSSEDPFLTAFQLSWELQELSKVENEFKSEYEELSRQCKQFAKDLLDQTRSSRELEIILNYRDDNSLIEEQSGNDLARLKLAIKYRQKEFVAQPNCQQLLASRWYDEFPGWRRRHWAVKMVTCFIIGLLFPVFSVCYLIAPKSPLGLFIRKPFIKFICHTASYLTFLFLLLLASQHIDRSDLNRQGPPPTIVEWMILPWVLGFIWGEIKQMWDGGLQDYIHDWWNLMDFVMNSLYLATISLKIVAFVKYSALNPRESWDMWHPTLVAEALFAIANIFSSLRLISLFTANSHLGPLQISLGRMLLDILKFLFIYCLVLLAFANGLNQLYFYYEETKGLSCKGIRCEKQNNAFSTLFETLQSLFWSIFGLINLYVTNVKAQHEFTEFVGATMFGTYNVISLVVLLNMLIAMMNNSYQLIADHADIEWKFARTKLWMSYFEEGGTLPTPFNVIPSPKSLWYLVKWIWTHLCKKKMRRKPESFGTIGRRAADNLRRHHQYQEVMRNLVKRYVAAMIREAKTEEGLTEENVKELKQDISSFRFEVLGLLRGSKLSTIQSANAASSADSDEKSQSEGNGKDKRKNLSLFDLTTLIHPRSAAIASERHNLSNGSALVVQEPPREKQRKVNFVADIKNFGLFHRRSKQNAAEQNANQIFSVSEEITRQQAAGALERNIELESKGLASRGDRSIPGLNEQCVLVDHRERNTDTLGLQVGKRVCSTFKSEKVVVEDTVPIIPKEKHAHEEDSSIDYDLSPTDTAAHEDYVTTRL
#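 Technique: kinetic Fluo4 calcium fluorescence; Test system: TRPC4beta and mu-opioid receptor HEK293 stable cells; Measure: B-scored integrated calcium fluorescence ratio; Benchmarks: low control buffer alone, high control maximal DAMGO; Schedule: 45 min room-temperature Fluo4 loading, 110 s read.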
# Kir21 block = inhibitors of mouse Kir2.1 inward-rectifier potassium channel | HEK293-Kir2.1, FluxOR thallium flux fluorescence; hits give low values | AID 1672 | P35561 | hit rate 0.85% among 310,000 | B-score at 10 µM;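 active = fluorescence ratio B-score at or below minus 3 SD of library scores, with starting-brightness B-score within 2 SD, cut at about -4.2 in these data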;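 note: channel flux triggered by added potassium and thallium sulfate stimulus; B-score of peak minus minimum fluorescence over baseline after thallium stimulus; more negative B-score means stronger Kir2.1 block with less thallium influx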
# TRPC4 PAM = allosterically enhances the mouse TRPC4 cation channel; hit rate 0.42% among 310,000; B-score at 10 µM; AID 2227; HEK293 TRPC4beta/mu-opioid, DAMGO EC20, Fluo-4 Ca2+ flux; hits give high values; Q9QUQ5;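 active = B-score of calcium response area above 5 SD of library B-scores, with initial fluorescence ratio within 5 SD of library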;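 note: B-score of integrated fluorescence ratio over time as area under calcium response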
# TRPC6 act = mouse TRPC6 channel activation | hit rate 0.13% among 310,000 | B-score at 10 µM | HEK293-TRPC6 membrane potential dye fluorescence; hits give high values | Q61143 | AID 2550;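 active = B-score of the integrated fluorescence ratio above library mean plus 3 SD, and starting fluorescence ratio within library mean plus 5 SD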;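 note: higher score means more depolarization so channel activation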
# TRPC4 inh = inhibitors of mouse TRPC4 channel; hit rate 0.39% among 300,000; Q9QUQ5; AID 2247; B-score at 10 µM; HEK293 TRPC4beta/mu-opioid, DAMGO-evoked Fluo4 calcium flux; hits give low values;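 active = B-score over 3 SD under the library average, no early fluorescence shift, positive overall ratio signal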
#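 Test system – stable TRPC4beta/mu-opioid receptor HEK293 cells · Probe or stimulus – DAMGO, a submaximal dose followed by a maximal one · Dosing – one concentration per compound · Signal – Fluo4 calcium fluorescence by kinetic imaging, 5 s 1 Hz baseline · Evaluation – per-well B score of integrated baseline-normalized Fluo4 ratio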
# TRPC6 inhibitor = inhibitors of mouse TRPC6 channel. Q61143. HEK293-TRPC6, membrane potential dye, ACh-evoked depolarization; hits give low values. B-score at 10 µM. hit rate 1.1% among 310,000;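 active = B-score under library mean minus 3 SD, initial fluorescence not abnormally high, positive integrated signal ratio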;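 note: B-score derived from integrated fluorescence ratio over the kinetic read; more negative B-score means stronger inhibition of depolarization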
# TRPC4 sel inh 2 = second check of whether TRPC6 inhibitors also affect mouse TRPC4; shares compounds with TRPC6 inhibitor; HEK293 TRPC4/MOR, membrane potential dye fluorescence; channel activated by saturating DAMGO dose; inhibition, % at 10 µM; hit rate 42% among 920; AID 2776;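 active = compounds whose fluorescence signal differed from control wells by over 3 SD, either direction, in both duplicate plates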
# TRPC4 spec = tests whether TRPC6 inhibitors also affect mouse TRPC4. shares compounds with TRPC6 inhibitor. HEK293 TRPC4/mu-opioid, membrane potential fluorescence. activity change, negative = inhibition, % at 10 µM. hit rate 61% among 920. AID 2777;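 active = rise or fall in signal beyond 3 SD of buffer-only wells in both replicate plates, either sign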;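 note: integrated kinetic ratio of fluorescence range over baseline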
# HEK293 MPD ctr 2-1 = parental HEK293 nonspecific activity of TRPC6 inhibitors, second screen; hit rate 31% among 920; shares compounds with TRPC6 inhibitor; parental HEK293 membrane potential dye fluorescence; maximal acetylcholine challenge after compound addition; signal change vs control, % at 10 µM; AID 2779;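 active = membrane potential signal moving either way by over 3 SD of the maximum-effect control, in both duplicate plates, meaning non-specific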
# HEK293 MPD ctr-1 = counter-screen for TRPC6 inhibitors: effect in parental HEK293 cells; shares compounds with TRPC6 inhibitor; parental HEK293 membrane potential dye fluorescence; membrane potential signal change, % at 10 µM; hit rate 60% among 920; AID 2780;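 active = membrane potential signal shifting up or down by more than 3 SD of buffer-only wells, on both duplicate plates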
# HEK293 MPD ctr-2 = parental HEK293 nonspecific activity of TRPC6 modulators; membrane potential dye fluorescence; membrane potential signal change, % at 10 µM; hit rate 51% among 2,400; AID 488924; shares compounds with TRPC6 inhibitor;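 active = membrane potential signal moves up or down beyond 5 SD from buffer-only wells, on both duplicate plates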
# HEK293 MPD ctr 2-2 = second counter-screen for TRPC6 modulators: effect in parental HEK293 cells; shares compounds with TRPC6 inhibitor; membrane potential dye fluorescence; after compound, maximal acetylcholine stimulation; inhibition, % at 10 µM; hit rate 14% among 2,400;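 active = membrane potential signal drops by more than 5 SD from the mean control signal, in both duplicate plates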;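 note: plate controls were acetylcholine ECmax control wells for no effect and buffer only wells for full effect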
# TRPC4/MOR mod = tests whether TRPC6 modulators also affect mouse TRPC4; percent change from control (negative = decrease, positive = increase), % at 10 µM; hit rate 69% among 2,400; AID 488927; HEK293 TRPC4/mu-opioid, membrane potential fluorescence; shares compounds with TRPC6 inhibitor;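 active = membrane potential signal moved up or down beyond 5 SD of buffer control wells, in both duplicate plates, actives on both sides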;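 note: plate controls were assay buffer wells for no effect and DAMGO maximal-effect wells for full effect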
# TRPC4/MOR inh 2 = mouse TRPC4 off-target activity of TRPC6 modulators, second screen | HEK293 TRPC4/mu-opioid, membrane potential dye fluorescence; stimulated with maximal-effect DAMGO | hit rate 55% among 2,400 | inhibition, % at 10 µM | shares compounds with TRPC6 inhibitor;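 active = drop in membrane potential signal beyond 5 SD of the control wells in both duplicate plates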;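 note: TRPC4 counter screen for TRPC6 hits run under conditions tuned for TRPC6 not TRPC4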
# TRPC6 block conf = confirmation of mouse TRPC6 inhibitors; shares compounds with TRPC6 inhibitor; HEK293-TRPC6, membrane potential dye, ACh-evoked depolarization; inhibition, % at 10 µM; hit rate 43% among 3,300; AID 488960;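 active = fluorescence ratio falls more than 5 SD below the full-stimulation control mean, in both duplicate runs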;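 note: integrated fluorescence ratio of peak minus minimum over baseline after agonist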
# TRPC6 act confirm = mouse TRPC6 activator confirmation; activation, % at 10 µM; HEK293-TRPC6 membrane potential dye fluorescence, FDSS; AID 488961; shares compounds with TRPC6 inhibitor; hit rate 11% among 2,800;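 active = ratio signal rise beyond 5 SD above unstimulated control wells' mean, seen in both duplicate runs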;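 note: plate controls were buffer EC0 wells for no effect and acetylcholine ECmax response for full effect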
# * marks the source's active call; other numbers are inactive results; i = inactive; / = not tested or not shown; + = active, no number.
SMILES,TRPC4 agonist,Kir21 block,TRPC4 PAM,TRPC6 act,TRPC4 inh,TRPC6 inhibitor,TRPC6 block conf,TRPC6 act confirm,others
NC(=O)c1nsc(C(=O)N(c2ccccc2)C(C(=O)NCC2CCCO2)c2ccc(F)cc2)c1N (stereo not drawn),i,0.74,i,i,i,i,/,/,
Cc1ccc(-n2c(-c3cccc(C)c3)n[nH]c2=S)cc1,i,-1.5,i,i,i,-18*,i,i,HEK293 MPD ctr-2=i;HEK293 MPD ctr 2-2=i;TRPC4/MOR mod=i;TRPC4/MOR inh 2=i
CC(C)c1ccc(N2C(=O)CC(Sc3nc4ccccc4o3)C2=O)cc1 (stereo not drawn),i,0.38,i,i,i,-7.4*,i,i,TRPC4 sel inh 2=i;TRPC4 spec=i;HEK293 MPD ctr 2-1=i;HEK293 MPD ctr-1=i
Cc1ccc(-n2nc3c(c2NC(=O)c2ccc(F)c(F)c2)CS(=O)(=O)C3)cc1,i,0.06,i,i,i,i,/,/,
COc1ccc(-c2c[n+]3c(n2-c2ccccc2)SCC3)cc1OC,i,0.37,i,i,i,i,/,/,
O=[N+]([O-])c1ccc(C[n+]2cccc3c4ccccc4ccc32)cc1,i,-0.18,i,i,i,-6*,51%*,i,HEK293 MPD ctr-2=-434%*;HEK293 MPD ctr 2-2=i;TRPC4/MOR mod=-61%*;TRPC4/MOR inh 2=64%*
Cc1ccc2c(Cl)c(C)c(N3CCCC3)nc2n1,i,1.1,i,i,i,-5.7*,54%*,i,HEK293 MPD ctr-2=-244%*;HEK293 MPD ctr 2-2=70%*;TRPC4/MOR mod=-40%*;TRPC4/MOR inh 2=52%*
O=C(COC(=O)CCC(=O)c1cccs1)NC1CC1,i,-0.46,i,i,i,i,/,/,
Cc1cc(C)c(S(=O)(=O)N2CCN(C(=O)c3cccs3)CC2)c(C)c1,i,-0.82,i,i,i,i,/,/,
N#Cc1ccc2[nH]c(CO)c(-c3ccccc3)c2c1,i,0.09,i,i,i,-5.4*,i,i,HEK293 MPD ctr-2=-84%*;HEK293 MPD ctr 2-2=i;TRPC4/MOR mod=-27%*;TRPC4/MOR inh 2=45%*
CCN1CCCC1CNC(=O)C1CCN(Cc2nc(-c3cccc(Br)c3)oc2C)CC1 (stereo not drawn),i,-2.2,i,i,i,-8.9*,i,i,TRPC4 sel inh 2=60%*;TRPC4 spec=-18%*;HEK293 MPD ctr 2-1=i;HEK293 MPD ctr-1=-240%*
CC(=O)Nc1ccc(N2CCOCC2)c(Cl)c1,i,1.5,i,i,i,i,/,/,
COc1cccc(C2=Nc3cccc4cccc(c34)N2)c1,i,0.63,i,i,i,-8.1*,52%*,i,HEK293 MPD ctr-2=-94%*;HEK293 MPD ctr 2-2=i;TRPC4/MOR mod=-26%*;TRPC4/MOR inh 2=74%*
CC(C)(C)OC(=O)NCCc1nnc(SCC(=O)c2ccc(Cl)cc2)o1,i,0.42,i,i,i,i,/,/,
NC(=O)COc1ccc(=O)n(-c2ccccc2)n1,i,3,i,i,i,i,/,/,
CCC1(C)Cc2c(sc3[nH]c(=S)[nH]c(=S)c23)CO1 (stereo not drawn),i,1.7,i,i,i,-8.9*,i,i,TRPC4 sel inh 2=i;TRPC4 spec=i;HEK293 MPD ctr 2-1=i;HEK293 MPD ctr-1=i
CC1(C)COC(c2ccc(F)c([N+](=O)[O-])c2)=N1,i,1.1,i,i,i,i,/,/,
Cc1ccc(S(=O)(=O)N2CCC(=O)N(CCOC(=O)Nc3ccc(C)c(C)c3)CC2)cc1,i,-0.84,i,i,i,-6.9*,i,/,TRPC4 sel inh 2=i;TRPC4 spec=i;HEK293 MPD ctr 2-1=i;HEK293 MPD ctr-1=i
O=C(NC(=S)NC1CCSC1=O)c1cccs1 (stereo not drawn),i,-0.79,i,i,i,-6.4*,i,i,HEK293 MPD ctr-2=i;HEK293 MPD ctr 2-2=i;TRPC4/MOR mod=i;TRPC4/MOR inh 2=i
c1ccc(-c2nnc(C3CC(c4ccncc4)=NO3)o2)cc1 (stereo not drawn),i,0.9,i,i,i,i,/,/,
O=C(NCc1cccnc1)c1cccn2c(=O)c3sccc3nc12,i,-0.61,i,i,i,-7.3*,i,i,TRPC4 sel inh 2=i;TRPC4 spec=-26%*;HEK293 MPD ctr 2-1=i;HEK293 MPD ctr-1=-340%*
COc1ccc(NC(=O)CN(C)C(=O)/C=C/c2cn(-c3ccccc3)nc2-c2cccs2)cc1,i,-0.32,i,i,i,i,/,/,
COc1ccc(/C=N/NC(=O)C2(C)NC(C)(C)Cc3ccccc32)cc1 (stereo not drawn),i,0.01,i,i,i,i,/,/,
CCOC(=O)Cn1cc(Cl)cc(C(=O)Nc2ccccc2)c1=O,i,-0.29,i,i,i,i,/,/,
CC(C)(C)OC(=O)N1CCN(C(=O)OCC2c3ccccc3-c3ccccc32)CC1C(=O)O (stereo not drawn),i,0.03,i,i,i,i,/,/,
